Assay results from ChEMBL document CHEMBL6120954, “Development of Fragment-Based Inhibitors of the Bacterial Deacetylase LpxC with Low Nanomolar Activity” (J Med Chem, 2024).
In brackets after ≈: the same amount, converted by molar mass.

Key:
Escherichia coli [1] = experiment: Antibacterial activity against Escherichia coli BL21(DE3) assessed as Diameter of inhibition zone incubated for 20 hrs by disc diffusion assay; assay type: functional
How it was run: (§1)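 E. coli BL21(DE3) and the defective strain D22 were grown overnight in LB at 37 °C and 200 rpm, and 150 μL was spread on LB agar. Each compound (0.15 μmol in 10 or 15 μL DMSO) was spotted on 6 mm filter paper discs, with DMSO as negative and CHIR-090 as positive control. Plates were incubated overnight at 37 °C and the growth-inhibition zone diameter was measured.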

[2] = Inhibition of Escherichia coli LpxC C63A mutant assessed as inhibition constant incubated for 30 mins by microplate reader analysis
How it was run: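 Purified E. coli LpxC C63A (15 nM final), expressed in E. coli BL21(DE3), with 25 μM UDP-3-O-[(R)-3-hydroxymyristoyl]-N-acetylglucosamine. Buffer was 40 mM MES pH 6.0, 80 μM DTT, 0.02% Brij 35 and 2% DMSO, with inhibitor at 20 nM–20 μM, for 30 min at 37 °C. The reaction was stopped with NaOH, neutralised with acetic acid, and product was derivatised with o-phthaldialdehyde/2-mercaptoethanol (ex 340, em 460 nm). Runs were done at least three times.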

Escherichia coli [3] = experiment: Antibacterial activity against Escherichia coli BL21(DE3) assessed as inhibition of visible bacterial growth incubated for 20 hrs by microdilution method; assay type: functional
How it was run: (§2)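 Broth microdilution in LB. Overnight cultures (37 °C, 200 rpm) were diluted 1:1000 and mixed with 2-fold compound dilutions in DMSO, giving 5 × 10⁵ cfu mL⁻¹, 5% DMSO and final compound concentrations of 64–0.016 μg mL⁻¹. Plates were incubated 20 h at 37 °C. MIC was the lowest concentration preventing visible growth, from at least three runs on separate days.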

Escherichia coli [4] = experiment: Antibacterial activity against Escherichia coli D22 assessed as inhibition of visible bacterial growth incubated for 20 hrs by microdilution method; assay type: functional; how it was run: as §2
Elastase = Elastase (Pseudomonas aeruginosa (strain ATCC 15692 / PAO1 / 1C / PRS 101 / LMG12228), UniProt P14756); experiment: Inhibition of Pseudomonas aeruginosa PA14 LasB by FRET assay
Sequence of Elastase (P14756 whole entry): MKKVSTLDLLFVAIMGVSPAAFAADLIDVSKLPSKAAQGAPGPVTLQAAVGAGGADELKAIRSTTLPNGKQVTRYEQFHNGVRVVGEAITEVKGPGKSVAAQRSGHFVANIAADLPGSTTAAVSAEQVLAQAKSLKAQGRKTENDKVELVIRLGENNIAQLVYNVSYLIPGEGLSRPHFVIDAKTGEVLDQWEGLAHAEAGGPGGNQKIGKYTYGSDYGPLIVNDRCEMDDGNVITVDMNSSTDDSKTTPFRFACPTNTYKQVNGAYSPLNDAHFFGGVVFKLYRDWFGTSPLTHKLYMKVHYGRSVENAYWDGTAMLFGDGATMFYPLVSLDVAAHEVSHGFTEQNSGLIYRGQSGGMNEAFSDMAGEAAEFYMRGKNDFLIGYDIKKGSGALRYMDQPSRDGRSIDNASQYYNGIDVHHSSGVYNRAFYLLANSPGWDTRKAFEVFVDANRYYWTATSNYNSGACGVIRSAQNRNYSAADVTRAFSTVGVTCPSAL

[5] = biological target: Elastase (Pseudomonas aeruginosa (strain ATCC 15692 / PAO1 / 1C / PRS 101 / LMG12228)) (UniProt P14756); experiment: Inhibition of Pseudomonas aeruginosa PA14 LasB at 20 uM by FRET assay relative to control
Sequence of Elastase (Pseudomonas aeruginosa (strain ATCC 15692 / PAO1 / 1C / PRS 101 / LMG12228)) (P14756 198-498 limits assumed): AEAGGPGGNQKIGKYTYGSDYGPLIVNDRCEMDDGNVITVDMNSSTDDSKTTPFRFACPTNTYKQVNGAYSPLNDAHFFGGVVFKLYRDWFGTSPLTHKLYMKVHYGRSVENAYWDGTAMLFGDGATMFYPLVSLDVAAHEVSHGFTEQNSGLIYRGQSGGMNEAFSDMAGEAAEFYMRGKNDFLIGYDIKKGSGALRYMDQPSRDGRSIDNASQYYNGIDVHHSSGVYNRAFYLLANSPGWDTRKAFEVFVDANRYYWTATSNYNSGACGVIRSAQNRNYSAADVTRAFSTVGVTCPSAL

Escherichia coli [6] = experiment: Antibacterial activity against Escherichia coli D22 assessed as diameter of inhibition zone incubated for 20 hrs by disc diffusion assay; assay type: functional; how it was run: as §1
[7] = biological target: T1, UDP-3-O-acyl-N-acetylglucosamine deacetylase (Pseudomonas aeruginosa, UniProt B5ATN6); experiment: Inhibition of Pseudomonas aeruginosa LpxC
T1 sequence (B5ATN6 whole entry): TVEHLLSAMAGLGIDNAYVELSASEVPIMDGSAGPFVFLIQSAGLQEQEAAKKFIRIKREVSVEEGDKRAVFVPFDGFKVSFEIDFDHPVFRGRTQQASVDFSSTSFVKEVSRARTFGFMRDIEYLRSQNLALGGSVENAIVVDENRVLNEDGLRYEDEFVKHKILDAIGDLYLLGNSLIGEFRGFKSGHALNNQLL
How it was run: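 Buffer was 50 mM potassium phosphate pH 7.5, 80 μM DTT, 0.02% Brij 35 and 2% DMSO, with inhibitor at 5 nM–5 μM, for 30 min at 37 °C. The reaction was stopped with HCl. Substrate and product were quantified by LC–MS/MS MRM peak areas relative to the uninhibited reaction, in at least two runs.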

[8] = Metabolic stability in CD-1 mouse microsome; assay type: ADME; details: microsomes
[9] = Metabolic stability in CD-1 mouse liver S9 fraction assessed as half life in presence of NADPH by HPLC-MS/MS analysis; assay type: ADME, subcellular
How it was run: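 Compound at 1 μM was incubated at 37 °C for 120 min with pooled mouse liver S9 (1 mg/mL), 2 mM NADPH, 1 mM UDPGA, 10 mM MgCl₂, 5 mM GSH and 0.1 mM PAPS. Aliquots taken at set times were quenched with 2 volumes of cold acetonitrile containing diphenhydramine internal standard and centrifuged. Remaining compound was quantified by HPLC–MS/MS to derive half-life, with testosterone, verapamil and ketoconazole as activity controls.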

Homo sapiens = organism: Homo sapiens; experiment: Inhibition of TACE (unknown origin) at 100 uM relative to control
[10] = Plasma protein binding in human; assay type: ADME, cell-free

O=C(NC[C@@H](OCc1ccc(C#Cc2ccc(CN3CCOCC3)cc2)cc1)C(=O)NO)c1ccc2ccccc2n1
diameter of the inhibition zone (DIZ) (Escherichia coli [1]): <=6 mm
Ki [2]: > 2540 nM

O=C(NO)[C@@H](OCc1ccc(C#Cc2ccc(CN3CCOCC3)cc2)cc1)[C@@H](O)COCc1ccccc1
MIC (Escherichia coli [3]): 4 µg/mL (≈ 7.54 µM)
MIC (Escherichia coli [4]): 0.13 µg/mL (≈ 0.245 µM)
diameter of the inhibition zone (DIZ) (Escherichia coli [1]): 11.2 mm
IC50 (Elastase): 17700 nM
Ki [2]: 280 nM
inhibition [5]: 61%
diameter of the inhibition zone (DIZ) (Escherichia coli [6]): 19.5 mm

O=C(NC[C@@H](OCc1ccc(C#Cc2ccc(CN3CCOCC3)cc2)cc1)C(=O)NO)c1ccc(-c2ccccc2)cc1
Ki [2]: > 2540 nM

CCc1ccc(-c2ccc(C(=O)N[C@H](C(=O)NO)[C@@H](C)NCc3ccccn3)cc2)cc1
IC50 [7]: 94.8 nM

O=C(NC[C@@H](OCc1ccc(C#Cc2ccc(CN3CCOCC3)cc2)cc1)C(=O)NO)c1cc(-c2ccccc2)[nH]n1
diameter of the inhibition zone (DIZ) (Escherichia coli [1]): <=6 mm
Ki [2]: > 2540 nM

O=C(NC[C@H](OCc1ccc(C#Cc2ccc(CN3CCOCC3)cc2)cc1)C(=O)NO)c1ccccc1
MIC (Escherichia coli [3]): > 16 µg/mL

O=C(NC[C@@H](OCc1ccc(C#Cc2ccc(CN3CCOCC3)cc2)cc1)C(=O)NO)c1c[nH]c2ccccc12
Ki [2]: 1580 nM

O=C(NO)[C@H](COCc1ccccc1)OCc1ccc(C#Cc2ccc(CN3CCOCC3)cc2)cc1
diameter of the inhibition zone (DIZ) (Escherichia coli [1]): <=6 mm

O=C(NC[C@H](OCc1ccc(C#Cc2ccc(CN3CCOCC3)cc2)cc1)C(=O)NO)c1ccc(-c2ccccc2)cc1
Ki [2]: > 2540 nM
inhibition [5]: < 10%

O=C(NC[C@H](OCc1ccc(C#Cc2ccc(CN3CCOCC3)cc2)cc1)C(=O)NO)c1cc[nH]n1
Stability [8]: Stable
t1/2 [9]: 1.07 h

Cc1noc(C)c1C(=O)NC[C@@H](OCc1ccc(C#Cc2ccc(CN3CCOCC3)cc2)cc1)C(=O)NO
Ki [2]: > 2540 nM
inhibition [5]: < 10%

O=C(NC[C@H](OCc1ccc(C#Cc2ccc(CN3CCOCC3)cc2)cc1)C(=O)NO)c1cccc(-c2ccccc2)c1
Ki [2]: 41.5 nM
inhibition [5]: < 10%

O=C(NC[C@H](OCc1ccc(C#Cc2ccc(CN3CCOCC3)cc2)cc1)C(=O)NO)c1ccc2ccccc2n1
Ki [2]: 377 nM

O=C(NO)[C@H](CN(Cc1ccccc1)Cc1ccccc1)OCc1ccc(C#Cc2ccc(CN3CCOCC3)cc2)cc1
MIC (Escherichia coli [3]): 8 µg/mL (≈ 13.6 µM)
diameter of the inhibition zone (DIZ) (Escherichia coli [1]): <=6 mm
Ki [2]: > 2540 nM
inhibition [5]: < 10%

O=C(NO)[C@H](OCc1ccc(C#Cc2ccc(CN3CCOCC3)cc2)cc1)[C@@H](O)COCc1ccccc1
MIC (Escherichia coli [3]): > 64 µg/mL
MIC (Escherichia coli [4]): 4 µg/mL (≈ 7.54 µM)
diameter of the inhibition zone (DIZ) (Escherichia coli [1]): 8.5 mm
Ki [2]: 870 nM
inhibition [5]: < 10%
diameter of the inhibition zone (DIZ) (Escherichia coli [6]): 13.3 mm

O=C(NC[C@H](OCc1ccc(C#Cc2ccc(CN3CCOCC3)cc2)cc1)C(=O)NO)c1ccc2[nH]ccc2c1
Stability [8]: Stable
Ki [2]: 9.46 nM
inhibition [5]: < 10%

Cc1noc(C)c1C(=O)NC[C@H](OCc1ccc(C#Cc2ccc(CN3CCOCC3)cc2)cc1)C(=O)NO
Ki [2]: 127 nM

O=C(NC[C@H](OCc1ccc(C#Cc2ccc(CN3CCOCC3)cc2)cc1)C(=O)NO)c1cc2ccccc2[nH]1
Ki [2]: 87 nM
inhibition [5]: < 10%

O=C(NO)[C@@H](OCc1ccc(C#Cc2ccc(CN3CCOCC3)cc2)cc1)[C@H](O)COCc1ccccc1
IC50 (Elastase): 14800 nM
inhibition [5]: 64.9%

O=C(COCc1ccc(C#Cc2ccc(CN3CCOCC3)cc2)cc1)NO
MIC (Escherichia coli [3]): 64 µg/mL (≈ 168 µM)
MIC (Escherichia coli [4]): 1 µg/mL (≈ 2.63 µM)
diameter of the inhibition zone (DIZ) (Escherichia coli [1]): 16.5 mm
Ki [2]: 1500 nM
diameter of the inhibition zone (DIZ) (Escherichia coli [6]): 20.3 mm

O=C(NO)[C@@H](CN(Cc1ccccc1)Cc1ccccc1)OCc1ccc(C#Cc2ccc(CN3CCOCC3)cc2)cc1
MIC (Escherichia coli [3]): > 64 µg/mL
diameter of the inhibition zone (DIZ) (Escherichia coli [1]): <=6 mm
Ki [2]: > 2540 nM
diameter of the inhibition zone (DIZ) (Escherichia coli [6]): <=6 mm

O=C(NC[C@@H](OCc1ccc(C#Cc2ccc(CN3CCOCC3)cc2)cc1)C(=O)NO)c1ccccc1
MIC (Escherichia coli [3]): > 16 µg/mL

O=C(NC[C@H](OCc1ccc(C#Cc2ccc(CN3CCOCC3)cc2)cc1)C(=O)NO)c1cnc2ccccc2c1
Ki [2]: 117 nM
inhibition [5]: < 10%

O=C(NO)[C@H](OCc1ccc(C#Cc2ccc(CN3CCOCC3)cc2)cc1)[C@H](O)COCc1ccccc1
inhibition [5]: < 10%

O=C(NC[C@@H](OCc1ccc(C#Cc2ccc(CN3CCOCC3)cc2)cc1)C(=O)NO)c1cccc(-c2ccccc2)c1
Ki [2]: > 2540 nM

Cc1noc(C)c1COC[C@H](O)[C@H](OCc1ccc(C#Cc2ccc(CN3CCOCC3)cc2)cc1)C(=O)NO
inhibition [5]: < 10%

O=C(NC[C@H](OCc1ccc(C#Cc2ccc(CN3CCOCC3)cc2)cc1)C(=O)NO)c1cc(-c2ccccc2)[nH]n1
Ki [2]: 85.2 nM
inhibition [5]: < 10%

O=C(NO)[C@@H](CO)OCc1ccc(C#Cc2ccc(CN3CCOCC3)cc2)cc1
MIC (Escherichia coli [3]): 64 µg/mL (≈ 156 µM)
MIC (Escherichia coli [4]): 2 µg/mL (≈ 4.87 µM)
diameter of the inhibition zone (DIZ) (Escherichia coli [1]): 12.3 mm
Ki [2]: 240 nM
diameter of the inhibition zone (DIZ) (Escherichia coli [6]): 22 mm

O=C(NO)[C@H](CO)OCc1ccc(C#Cc2ccc(CN3CCOCC3)cc2)cc1
MIC (Escherichia coli [3]): 32 µg/mL (≈ 78 µM)
MIC (Escherichia coli [4]): 1 µg/mL (≈ 2.44 µM)
diameter of the inhibition zone (DIZ) (Escherichia coli [1]): 15.7 mm
Ki [2]: 410 nM
diameter of the inhibition zone (DIZ) (Escherichia coli [6]): 25.8 mm

O=C(NC[C@@H](OCc1ccc(C#Cc2ccc(CN3CCOCC3)cc2)cc1)C(=O)NO)c1ccc(Oc2ccccc2)cc1
Ki [2]: > 2540 nM

O=C(NC[C@H](OCc1ccc(C#Cc2ccc(CN3CCOCC3)cc2)cc1)C(=O)NO)c1c[nH]c2ccccc12
inhibition (Homo sapiens): < 10%
Stability [8]: Stable
fraction unbound [10]: < 0.03
Ki [2]: 10.7 nM

O=C(NC[C@@H](OCc1ccc(C#Cc2ccc(CN3CCOCC3)cc2)cc1)C(=O)NO)c1cc2ccccc2[nH]1
Ki [2]: > 2540 nM

O=C(NC[C@H](OCc1ccc(C#Cc2ccc(CN3CCOCC3)cc2)cc1)C(=O)NO)c1ccc(Oc2ccccc2)cc1
Ki [2]: 323 nM
inhibition [5]: < 10%

O=C(NO)[C@@H](COCc1ccccc1)OCc1ccc(C#Cc2ccc(CN3CCOCC3)cc2)cc1
diameter of the inhibition zone (DIZ) (Escherichia coli [1]): <=6 mm

O=C(NC[C@@H](OCc1ccc(C#Cc2ccc(CN3CCOCC3)cc2)cc1)C(=O)NO)c1ccc2[nH]ccc2c1
Ki [2]: 1150 nM

O=C(NC[C@@H](OCc1ccc(C#Cc2ccc(CN3CCOCC3)cc2)cc1)C(=O)NO)c1cnc2ccccc2c1
Ki [2]: > 2540 nM
